{
  "source": "ChEMBL document CHEMBL1130239",
  "about": "“Synthesis and evaluation of (S)-4-(3-(2'-[11C]isopropylamino)-2-hydroxypropoxy) -2H-benzimidazol -2-one ((S)-[11C]CGP 12388) and (S)-4-(3-((1'-[18F]-fluoroisopropyl)amino)-2-hydroxypropoxy) -2H- benzimidazol-2-one ((S)-[18F]fluoro-CGP 12388) for visualization of beta-adrenoceptors with positron …” (J Med Chem, 1997)",
  "key": {"Rattus norvegicus [1]": {"species_on_record": "Rattus norvegicus", "assay": "Biodistribution of [11C]-CGP- 12388 (60 minutes post injection) in liver of male wistar rats", "type": "ADME, organism-based", "conditions": "in vivo, 1 h", "how_it_was_run": "(§1)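 Wistar males (200 ± 20 g) were given pentobarbital 60 mg/kg ip, plus 15-20 mg/kg if needed before dissection. Saline controls (n = 6) or 500 μg (±)-propranolol iv blocking rats (n = 4) were pretreated <1 min before 1 MBq (30 pmol) tracer in 0.3 mL. Sacrifice and dissection were at 60 min. DAR = (cpm/g tissue)/(injected cpm/g body weight); mean ± SD.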"}, "Rattus norvegicus [2]": {"species_on_record": "Rattus norvegicus", "assay": "Biodistribution of [11C]-CGP- 12388 (60 minutes post injection) in red blood cells of male wistar rats", "type": "ADME, organism-based", "conditions": "in vivo, 1 h", "how_it_was_run": "as §1"}, "Rattus norvegicus [3]": {"species_on_record": "Rattus norvegicus", "assay": "Biodistribution of [11C]-CGP- 12388 (10 minutes post injection) in cerebellum of male wistar rats", "type": "ADME, organism-based", "conditions": "in vivo", "how_it_was_run": "(§2)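 Male Wistar rats (200 ± 20 g) under pentobarbital anesthesia (60 mg/kg ip) got iv saline (controls, n = 4) or 500 μg (±)-propranolol (blocking, n = 4) <1 min before the tracer. Tracer dose was 1 MBq (30 pmol) in 0.3 mL. Rats were killed by heart extirpation at 10 min and tissues counted. Plasma was spun 3 min at 1000g. Uptake is given as DAR, mean ± SD.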"}, "Rattus norvegicus [4]": {"species_on_record": "Rattus norvegicus", "assay": "Biodistribution of [11C]-CGP- 12388 (60 minutes post injection) in intestine bone of male wistar rats", "type": "ADME, organism-based", "conditions": "in vivo, 1 h, in the assay text read “intestine” for “intestine bone”", "how_it_was_run": "as §1"}, "Rattus norvegicus [5]": {"species_on_record": "Rattus norvegicus", "assay": "Biodistribution of [11C]-CGP- 12388 (10 minutes post injection) in fat of male wistar rats", "type": "ADME, organism-based, Adipose tissue", "conditions": "in vivo", "how_it_was_run": "as §2"}, "Rattus norvegicus [6]": {"species_on_record": "Rattus norvegicus", "assay": "Biodistribution of [11C]-CGP- 12388 (10 minutes post injection) in muscle of male wistar rats", "type": "ADME, organism-based, Muscle tissue", "conditions": "in vivo", "how_it_was_run": "as §2"}, "Rattus norvegicus [7]": {"species_on_record": "Rattus norvegicus", "assay": "Biodistribution of [11C]-CGP- 12388 (10 minutes post injection) in liver of male wistar rats", "type": "ADME, organism-based", "conditions": "in vivo", "how_it_was_run": "as §2"}, "Rattus norvegicus [8]": {"species_on_record": "Rattus norvegicus", "assay": "Biodistribution of [11C]-CGP- 12388 (60 minutes post injection) in heart of male wistar rats", "type": "ADME, organism-based", "conditions": "in vivo, 1 h", "how_it_was_run": "as §1"}, "Rattus norvegicus [9]": {"species_on_record": "Rattus norvegicus", "assay": "Biodistribution of [11C]-CGP- 12388 (60 minutes post injection) in cortex of male wistar rats", "type": "ADME, organism-based", "conditions": "in vivo, 1 h", "how_it_was_run": "as §1"}, "Rattus norvegicus [10]": {"species_on_record": "Rattus norvegicus", "assay": "Biodistribution of [11C]-CGP- 12388 (60 minutes post injection) in cerebellum of male wistar rats", "type": "ADME, organism-based", "conditions": "in vivo, 1 h", "how_it_was_run": "as §1"}, "Rattus norvegicus [11]": {"species_on_record": "Rattus norvegicus", "assay": "Biodistribution of [11C]-CGP- 12388 (10 minutes post injection) in intestine of male wistar rats", "type": "ADME, organism-based", "conditions": "in vivo", "how_it_was_run": "as §2"}, "Rattus norvegicus [12]": {"species_on_record": "Rattus norvegicus", "assay": "Biodistribution of [11C]-CGP- 12388 (10 minutes post injection) in red blood cells of male wistar rats", "type": "ADME, organism-based", "conditions": "in vivo", "how_it_was_run": "as §2"}, "Rattus norvegicus [13]": {"species_on_record": "Rattus norvegicus", "assay": "Biodistribution of [11C]-CGP- 12388 (60 minutes post injection) in plasma of male wistar rats", "type": "ADME, organism-based", "conditions": "in vivo, 1 h", "how_it_was_run": "as §1"}, "Rattus norvegicus [14]": {"species_on_record": "Rattus norvegicus", "assay": "Biodistribution of [11C]-CGP- 12388 (60 minutes post injection) in fat of male wistar rats", "type": "ADME, organism-based, Adipose tissue", "conditions": "in vivo, 1 h", "how_it_was_run": "as §1"}, "Rattus norvegicus [15]": {"species_on_record": "Rattus norvegicus", "assay": "Biodistribution of [11C]-CGP- 12388 (60 minutes post injection) in kidney of male wistar rats", "type": "ADME, organism-based", "conditions": "in vivo, 1 h", "how_it_was_run": "as §1"}, "[16]": {"assay": "Partition coefficient (logP)", "type": "physicochemical", "conditions": "octanol/water", "how_it_was_run": "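50-100 μCi of tracer in 0.1 M phosphate buffer pH 7.4 (5 mL) plus n-octanol (5 mL). Shaken vigorously for 30 min at 37 °C, five mixtures. 100 μL of each layer gamma-counted. log P from the octanol/water count ratio, n = 5. A calculated value was also obtained with Pallas 1.2.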"}, "Rattus norvegicus [17]": {"species_on_record": "Rattus norvegicus", "assay": "Biodistribution of [11C]-CGP- 12388 (60 minutes post injection) in lung of male wistar rats", "type": "ADME, organism-based", "conditions": "in vivo, 1 h", "how_it_was_run": "as §1"}, "Rattus norvegicus [18]": {"species_on_record": "Rattus norvegicus", "assay": "Biodistribution of [11C]-CGP- 12388 (10 minutes post injection) in lung of male wistar rats", "type": "ADME, organism-based", "conditions": "in vivo", "how_it_was_run": "as §2"}, "Rattus norvegicus [19]": {"species_on_record": "Rattus norvegicus", "assay": "Biodistribution of [11C]-CGP- 12388 (60 minutes post injection) in muscle of male wistar rats", "type": "ADME, organism-based, Muscle tissue", "conditions": "in vivo, 1 h", "how_it_was_run": "as §1"}, "Rattus norvegicus [20]": {"species_on_record": "Rattus norvegicus", "assay": "Biodistribution of [11C]-CGP- 12388 (60 minutes post injection) in spleen of male wistar rats", "type": "ADME, organism-based", "conditions": "in vivo, 1 h", "how_it_was_run": "as §1"}, "Rattus norvegicus [21]": {"species_on_record": "Rattus norvegicus", "assay": "Biodistribution of [11C]-CGP- 12388 (10 minutes post injection) in kidney of male wistar rats", "type": "ADME, organism-based", "conditions": "in vivo", "how_it_was_run": "as §2"}, "Rattus norvegicus [22]": {"species_on_record": "Rattus norvegicus", "assay": "Biodistribution of [11C]-CGP- 12388 (10 minutes post injection) in bone of male wistar rats", "type": "ADME, organism-based, Bone element", "conditions": "in vivo", "how_it_was_run": "as §2"}, "Rattus norvegicus [23]": {"species_on_record": "Rattus norvegicus", "assay": "Biodistribution of [11C]-CGP- 12388 (10 minutes post injection) in trachea of male wistar rats", "type": "ADME, organism-based", "conditions": "in vivo", "how_it_was_run": "as §2"}, "Rattus norvegicus [24]": {"species_on_record": "Rattus norvegicus", "assay": "Biodistribution of [11C]-CGP- 12388 (60 minutes post injection) in bone of male wistar rats", "type": "ADME, organism-based, Bone element", "conditions": "in vivo, 1 h", "how_it_was_run": "as §1"}, "Rattus norvegicus [25]": {"species_on_record": "Rattus norvegicus", "assay": "Biodistribution of [11C]-CGP- 12388 (10 minutes post injection) in cortex of male wistar rats", "type": "ADME, organism-based", "conditions": "in vivo", "how_it_was_run": "as §2"}, "Rattus norvegicus [26]": {"species_on_record": "Rattus norvegicus", "assay": "Biodistribution of [11C]-CGP- 12388 (10 minutes post injection) in heart of male wistar rats", "type": "ADME, organism-based", "conditions": "in vivo", "how_it_was_run": "as §2"}, "Rattus norvegicus [27]": {"species_on_record": "Rattus norvegicus", "assay": "Biodistribution of [11C]-CGP- 12388 (10 minutes post injection) in plasma of male wistar rats", "type": "ADME, organism-based", "conditions": "in vivo", "how_it_was_run": "as §2"}, "Rattus norvegicus [28]": {"species_on_record": "Rattus norvegicus", "assay": "Biodistribution of [11C]-CGP- 12388 (60 minutes post injection) in trachea of male wistar rats", "type": "ADME, organism-based", "conditions": "in vivo, 1 h", "how_it_was_run": "as §1"}, "Rattus norvegicus [29]": {"species_on_record": "Rattus norvegicus", "assay": "Biodistribution of [11C]-CGP- 12388 (10 minutes post injection) in spleen of male wistar rats", "type": "ADME, organism-based", "conditions": "in vivo", "how_it_was_run": "as §2"}},
  "data": [
    {"compound": "C[11CH](C)NC[C@H](O)COc1cccc2[nH]c(O)nc12", "values": [
      {"measurement": "DAR", "setting": "Rattus norvegicus [1]", "result": 0.68},
      {"measurement": "DAR", "setting": "Rattus norvegicus [2]", "result": 0.49},
      {"measurement": "DAR", "setting": "Rattus norvegicus [3]", "result": 0.09},
      {"measurement": "DAR", "setting": "Rattus norvegicus [4]", "result": 1.14},
      {"measurement": "DAR", "setting": "Rattus norvegicus [5]", "result": 0.16},
      {"measurement": "DAR", "setting": "Rattus norvegicus [6]", "result": 0.23},
      {"measurement": "DAR", "setting": "Rattus norvegicus [7]", "result": 1.65},
      {"measurement": "DAR", "setting": "Rattus norvegicus [8]", "result": 0.76},
      {"measurement": "DAR", "setting": "Rattus norvegicus [9]", "result": 0.25},
      {"measurement": "DAR", "setting": "Rattus norvegicus [10]", "result": 0.26},
      {"measurement": "DAR", "setting": "Rattus norvegicus [11]", "result": 0.55},
      {"measurement": "DAR", "setting": "Rattus norvegicus [12]", "result": 0.7},
      {"measurement": "DAR", "setting": "Rattus norvegicus [13]", "result": 0.4},
      {"measurement": "DAR", "setting": "Rattus norvegicus [14]", "result": 0.26},
      {"measurement": "DAR", "setting": "Rattus norvegicus [15]", "result": 0.94},
      {"measurement": "logP", "setting": "[16]", "result": -0.64},
      {"measurement": "DAR", "setting": "Rattus norvegicus [17]", "result": 0.88},
      {"measurement": "DAR", "setting": "Rattus norvegicus [18]", "result": 1.26},
      {"measurement": "DAR", "setting": "Rattus norvegicus [19]", "result": 0.36},
      {"measurement": "DAR", "setting": "Rattus norvegicus [20]", "result": 0.49},
      {"measurement": "DAR", "setting": "Rattus norvegicus [21]", "result": 2.44},
      {"measurement": "DAR", "setting": "Rattus norvegicus [22]", "result": 0.2},
      {"measurement": "DAR", "setting": "Rattus norvegicus [23]", "result": 0.7},
      {"measurement": "DAR", "setting": "Rattus norvegicus [24]", "result": 0.23},
      {"measurement": "DAR", "setting": "Rattus norvegicus [25]", "result": 0.07},
      {"measurement": "DAR", "setting": "Rattus norvegicus [26]", "result": 0.72},
      {"measurement": "DAR", "setting": "Rattus norvegicus [27]", "result": 0.5},
      {"measurement": "DAR", "setting": "Rattus norvegicus [28]", "result": 0.86},
      {"measurement": "DAR", "setting": "Rattus norvegicus [29]", "result": 0.78}
    ]}
  ]
}
